{
  "source": "ChEMBL document CHEMBL1131066",
  "about": "“2-Substituted aminopyrido[2,3-d]pyrimidin-7(8H)-ones. structure-activity relationships against selected tyrosine kinases and in vitro and in vivo anticancer activity” (J Med Chem, 1998)",
  "key": {"NIH3T3 [1]": {"system": "NIH3T3", "experiment": "Growth of NIH3T3 cells in soft agar with continuous treatment", "assay_type": "functional, cell-based", "conditions": "Mus musculus", "summary_of_the_method": "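NIH3T3 cells transfected with PDGF-B exposed to a range of concentrations for 3 days, then cloned in soft agar with the same concentration kept present. Colonies stained and counted after two weeks. IC50; mean of two experiments, each in duplicate.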"}, "C6 [2]": {"system": "C6", "experiment": "C6 cell growth in soft agar with discontinued treatment", "assay_type": "functional, cell-based, Rattus norvegicus", "conditions": "c6", "summary_of_the_method": "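C6 rat glioma cells given 3-day exposure to a concentration series, then washed free of inhibitor and plated in drug-free soft agar; colonies stained and counted after two weeks. IC50; mean of two experiments, each in duplicate.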"}, "[3]": {"biological_target": "Platelet-derived growth factor receptor (Mus musculus, UniProt P05622+P26618)", "experiment": "Inhibition of PDGF-induced autophosphorylation of PDGF-R in NIH3T3 cells"}, "[4]": {"biological_target": "Proto-oncogene tyrosine-protein kinase Src (Homo sapiens, UniProt P12931)", "sequence (P12931 2-536 limits assumed)": "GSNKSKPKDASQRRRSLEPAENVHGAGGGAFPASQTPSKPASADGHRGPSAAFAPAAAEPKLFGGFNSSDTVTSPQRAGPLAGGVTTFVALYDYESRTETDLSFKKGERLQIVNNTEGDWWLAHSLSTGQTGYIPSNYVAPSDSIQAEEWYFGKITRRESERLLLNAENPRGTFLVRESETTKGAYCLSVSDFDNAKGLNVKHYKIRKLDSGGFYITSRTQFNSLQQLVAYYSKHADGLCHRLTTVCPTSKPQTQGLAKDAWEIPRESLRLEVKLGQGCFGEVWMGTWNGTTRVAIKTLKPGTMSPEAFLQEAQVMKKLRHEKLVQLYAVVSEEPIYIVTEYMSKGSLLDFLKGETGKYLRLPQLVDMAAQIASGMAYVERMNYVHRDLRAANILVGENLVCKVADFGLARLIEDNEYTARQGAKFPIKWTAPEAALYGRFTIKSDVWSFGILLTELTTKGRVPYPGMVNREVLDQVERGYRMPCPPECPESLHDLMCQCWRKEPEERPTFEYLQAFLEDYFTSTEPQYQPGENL", "experiment": "Inhibition of c-Src tyrosine kinase", "assay_type": "functional", "summary_of_the_method": "(§1)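 Recombinant kinases (PDGFr-β, FGFr-1, c-Src), enzyme inhibition IC50. Mean of at least two separate determinations, each done in triplicate; replicate values typically varied under 30%.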"}, "HT-29 [5]": {"system": "HT-29", "experiment": "Difference in days for treated (T) and control (C) HT-29 cell tumors to reach 750 mg in mice at 44 mg/kg peroral dose, days 15-29 administration", "assay_type": "functional", "conditions": "route oral", "summary_of_the_method": "(§2)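 Nude mice (NCr nu/nu), 18–22 g, 6–8 per group, randomized and implanted with serially passaged tumor fragments in the right axilla on day 0. Dosed by average cage weight. Vehicle was 50 mM sodium lactate buffer, pH 4.0, or a 0.5% methyl cellulose suspension for one compound. Cisplatin was given in saline. T − C is the difference in days for treated and control tumors to reach 750 mg.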"}, "[6]": {"biological_target": "T1, Fibroblast growth factor receptor 1 (Homo sapiens, UniProt P11362)", "T1 sequence (P11362 whole entry)": "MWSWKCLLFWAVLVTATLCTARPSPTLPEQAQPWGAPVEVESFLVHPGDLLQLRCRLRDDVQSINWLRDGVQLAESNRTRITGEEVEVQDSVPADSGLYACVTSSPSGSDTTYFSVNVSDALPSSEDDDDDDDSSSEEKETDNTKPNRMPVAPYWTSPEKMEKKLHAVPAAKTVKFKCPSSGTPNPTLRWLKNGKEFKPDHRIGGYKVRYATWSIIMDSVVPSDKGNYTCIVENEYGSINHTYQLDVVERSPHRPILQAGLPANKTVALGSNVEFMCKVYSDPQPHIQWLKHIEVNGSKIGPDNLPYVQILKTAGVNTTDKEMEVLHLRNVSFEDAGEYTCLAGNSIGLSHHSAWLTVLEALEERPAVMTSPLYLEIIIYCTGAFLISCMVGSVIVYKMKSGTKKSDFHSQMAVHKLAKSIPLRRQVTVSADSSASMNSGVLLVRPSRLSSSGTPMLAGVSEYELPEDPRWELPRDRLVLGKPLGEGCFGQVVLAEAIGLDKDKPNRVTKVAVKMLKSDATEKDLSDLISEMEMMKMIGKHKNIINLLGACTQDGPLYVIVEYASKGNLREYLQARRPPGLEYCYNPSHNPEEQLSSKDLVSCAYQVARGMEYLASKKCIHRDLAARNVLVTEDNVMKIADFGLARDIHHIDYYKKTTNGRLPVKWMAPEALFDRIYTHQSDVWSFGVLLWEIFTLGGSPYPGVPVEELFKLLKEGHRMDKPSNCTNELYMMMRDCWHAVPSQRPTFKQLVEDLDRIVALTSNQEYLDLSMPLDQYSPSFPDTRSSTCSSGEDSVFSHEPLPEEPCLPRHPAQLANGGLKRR", "experiment": "Inhibitory concentration evaluated against fibroblast growth factor receptor 1."}, "MCF7 [7]": {"system": "MCF7", "experiment": "Net reduction in tumor burden between first and last treatments of MCF-7 cell tumors in mice at 50 mg/kg peroral dose, days 1-15 administration", "assay_type": "functional", "conditions": "route oral", "summary_of_the_method": "(§3)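 NCr nu/nu nude mice (18–22 g, 6–8 per group, randomized) had tumor fragments, kept by serial passage in nude mice, implanted in the right axilla on day 0. Mice were dosed by average cage weight on the listed days, over a range from toxic to ineffective doses. Vehicle was 50 mM sodium lactate pH 4.0 or 0.5% methyl cellulose suspension. Net log cell kill was taken between first and last treatments.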"}, "SK-OV-3 [8]": {"system": "SK-OV-3", "experiment": "Weight change of SK-OV-3 cell tumors in mice at 40 mg/kg peroral dose, days 15-29 administration", "assay_type": "functional", "conditions": "route oral", "summary_of_the_method": "(§4)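 Nude mice (NCr nu/nu, 18–22 g, 6–8 per group) were randomized and implanted with serially passaged tumor fragments in the right axilla on day 0. Oral dosing was based on average cage weight, on the days stated, over a dose range from toxic to ineffective. Vehicle was 50 mM sodium lactate buffer, pH 4.0, or 0.5% methyl cellulose suspension. Host weight change is reported as maximum treatment-related loss.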"}, "COLO 205 [9]": {"system": "COLO 205", "experiment": "Weight change of COLO 205 tumor cells in mice at 40 mg/kg peroral dose, days 9-23 administration", "assay_type": "functional, organism-based", "design": "dose 40 mg/kg", "summary_of_the_method": "(§5)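 Tumor-bearing nude mice (NCr nu/nu, 18–22 g, 6–8 per group) were implanted in the right axilla with tumor fragments on day 0 and dosed by average cage weight. Vehicle was 50 mM sodium lactate pH 4.0, or 0.5% methyl cellulose suspension; cisplatin was given in saline. Host body weight change is given as the maximum treatment-related weight loss.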"}, "MCF7 [10]": {"system": "MCF7", "experiment": "Difference in days for treated (T) and control (C) MCF-7 cell tumors to reach 750 mg in mice at 50 mg/kg peroral dose, days 1-15 administration", "assay_type": "functional", "conditions": "route oral", "summary_of_the_method": "as §2"}, "HT-29 [11]": {"system": "HT-29", "experiment": "Weight change of HT-29 tumor cells in mice at 44 mg/kg peroral dose, days 15-29 administration", "assay_type": "functional", "conditions": "route oral", "summary_of_the_method": "as §5"}, "NIH3T3 [12]": {"system": "NIH3T3", "experiment": "Inhibition of NIH3T3 proliferation by sulforhodamine B assay", "assay_type": "functional, cell-based, Mus musculus", "conditions": "nih3t3"}, "COLO 205 [13]": {"system": "COLO 205", "experiment": "Net reduction in tumor burden between first and last treatments of COLO 205 cell tumors in mice at 40 mg/kg peroral dose, days 9-23 administration", "assay_type": "functional", "conditions": "route oral", "summary_of_the_method": "as §3"}, "C6 [14]": {"system": "C6", "experiment": "Difference in days for treated (T) and control (C) C6 glioma cell tumors to reach 750 mg in mice at 50 mg/kg peroral dose, days 1-15 administration", "assay_type": "functional", "conditions": "route oral", "summary_of_the_method": "as §2"}, "Mus musculus [15]": {"system": "Mus musculus", "experiment": "Weight change of PDGF-transfected fibroblast cells in mice at 50 mg/kg peroral dose, days 1-15 administration", "assay_type": "functional", "conditions": "route oral", "summary_of_the_method": "as §4"}, "[16]": {"biological_target": "T1, Fibroblast growth factor receptor 1", "experiment": "Inhibition of fibroblast growth factor receptor (FGFr) tyrosine kinase", "summary_of_the_method": "as §1"}, "C6 [17]": {"system": "C6", "experiment": "Weight change of C6 glioma tumor cells in mice at 50 mg/kg peroral dose, days 1-15 administration", "assay_type": "functional, organism-based", "design": "dose 50 mg/kg", "summary_of_the_method": "as §5"}, "C6 [18]": {"system": "C6", "experiment": "C6 cell growth in soft agar with continuous treatment", "assay_type": "functional, cell-based, Rattus norvegicus", "conditions": "c6", "summary_of_the_method": "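C6 rat glioma cells (F10 Ham's with 15% horse serum, 2.5% fetal calf serum) exposed 3 days to a concentration series, then plated in soft agar with compound still present at the same concentration; colonies stained and counted after two weeks. IC50; mean of two experiments, each in duplicate.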"}, "MCF7 [19]": {"system": "MCF7", "experiment": "Weight change of MCF-7 tumor cells in mice at 50 mg/kg peroral dose, days 1-15 administration", "assay_type": "functional, organism-based", "design": "dose 50 mg/kg", "summary_of_the_method": "as §5"}, "SK-OV-3 [20]": {"system": "SK-OV-3", "experiment": "Difference in days for treated (T) and control (C) SKOV-3 cell tumors to reach 750 mg in mice at 40 mg/kg peroral dose, days 15-29 administration", "assay_type": "functional", "conditions": "route oral", "summary_of_the_method": "as §2"}, "COLO 205 [21]": {"system": "COLO 205", "experiment": "Difference in days for treated (T) and control (C) COLO 205 cell tumors to reach 750 mg in mice at 40 mg/kg peroral dose, days 9-23 administration", "assay_type": "functional", "conditions": "route oral", "summary_of_the_method": "as §2"}, "Mus musculus [22]": {"system": "Mus musculus", "experiment": "Difference in days for treated (T) and control (C) PDGF-transfected fibroblast tumors to reach 750 mg in mice at 50 mg/kg peroral dose, days 1-15 administration", "assay_type": "functional", "conditions": "route oral", "summary_of_the_method": "as §2"}, "NIH3T3 [23]": {"system": "NIH3T3", "experiment": "Growth of NIH3T3 cell colonies in soft agar with continuous treatment", "assay_type": "functional, cell-based", "conditions": "Mus musculus", "summary_of_the_method": "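Soft agar cloning used PDGF-B-transfected NIH3T3 (NIH3T3/PDGF) cells. Cells were exposed 3 days to a concentration series, then plated in soft agar with the matching compound concentration kept present. Colonies were stained and counted after two weeks. IC50; mean of two experiments, each in duplicate.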"}, "C6 [24]": {"system": "C6", "experiment": "Inhibition of C6 cell proliferation in sulforhodamine B assay", "assay_type": "functional, cell-based, Rattus norvegicus", "conditions": "c6", "summary_of_the_method": "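C6 rat glioma cells (F10 Ham's, 15% horse serum, 2.5% fetal calf serum) seeded and allowed 24 h to attach, then given serial 2-fold compound dilutions; 4 d at 37 °C, 5% CO2; growth read by sulforhodamine B staining. IC50; mean of two experiments, each in triplicate.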"}},
  "note": "Where “and” joins values, the source holds several entries; their conditions need not be identical. Equal values may be shown once.",
  "data": [
    {"smiles": "CCN(CC)CCOc1cccc(Nc2ncc3cc(-c4c(Cl)cccc4Cl)c(=O)n(C)c3n2)c1", "values": [
      {"measurement": "IC50", "setting": "NIH3T3 [1]", "result": 17, "unit": "nM"},
      {"measurement": "IC50", "setting": "C6 [2]", "result": "2790 nM and 400 nM"},
      {"measurement": "IC50", "setting": "[3]", "result": 1.7, "unit": "nM"},
      {"measurement": "IC50", "setting": "[4]", "result": 9, "unit": "nM"},
      {"measurement": "T-C", "setting": "HT-29 [5]", "result": -2.5, "unit": "days"},
      {"measurement": "IC50", "setting": "[6]", "result": 32, "unit": "nM"},
      {"measurement": "Net cell kill", "setting": "MCF7 [7]", "result": -0.6, "unit": "log10"},
      {"measurement": "Weight change", "setting": "SK-OV-3 [8]", "result": -2, "unit": "g"},
      {"measurement": "Weight change", "setting": "COLO 205 [9]", "result": "Weight gain"},
      {"measurement": "T-C", "setting": "MCF7 [10]", "result": 0.8, "unit": "days"},
      {"measurement": "Weight change", "setting": "HT-29 [11]", "result": -2, "unit": "g"},
      {"measurement": "IC50", "setting": "NIH3T3 [12]", "result": "147 nM and 410 nM"},
      {"measurement": "Net cell kill", "setting": "COLO 205 [13]", "result": -0.4, "unit": "log10"},
      {"measurement": "T-C", "setting": "C6 [14]", "result": -2, "unit": "days"},
      {"measurement": "Weight change", "setting": "Mus musculus [15]", "result": -1.6, "unit": "g"},
      {"measurement": "IC50", "setting": "[16]", "result": 30, "unit": "nM"},
      {"measurement": "Weight change", "setting": "C6 [17]", "result": "Weight gain"},
      {"measurement": "IC50", "setting": "C6 [18]", "result": "440 nM and 120 nM"},
      {"measurement": "Weight change", "setting": "MCF7 [19]", "result": "Weight gain"},
      {"measurement": "T-C", "setting": "SK-OV-3 [20]", "result": -0.4, "unit": "days"},
      {"measurement": "T-C", "setting": "COLO 205 [21]", "result": 6.8, "unit": "days"},
      {"measurement": "T-C", "setting": "Mus musculus [22]", "result": -0.4, "unit": "days"},
      {"measurement": "IC50", "setting": "NIH3T3 [23]", "result": 17, "unit": "nM"},
      {"measurement": "IC50", "setting": "C6 [24]", "result": "840 nM and 350 nM"}
    ]}
  ]
}
